ChEMBL document CHEMBL1671747, “Efficacy and safety of intravenous peramivir for treatment of seasonal influenza virus infection” (Antimicrob Agents Chemother, 2010)
Calls of active or inactive are those of the source. The calls are words filed in the database; no cut-off is given here.

Legend:
Homo sapiens [1] = assay: Toxicity in human patient infected with Influenza virus assessed as beta-N-Acetyl-D-glucosaminidase at 600 mg, iv; format: organism-based; conditions: in vivo
Outline: (§1)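 One IV dose of 300 or 600 mg or placebo was given to adults with influenza. Blood (hematology, biochemistry) and urine (including NAG, β2- and α1-microglobulin, protein) were sampled at baseline, day 3 and day 14 by blinded technicians. Adverse-event incidence versus placebo was compared by Fisher's exact test.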

Homo sapiens [2] = assay: Toxicity in human patient infected with Influenza virus assessed as urine containing albumine at 600 mg, iv; format: organism-based; conditions: in vivo
Outline: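 Subjects received a single intravenous peramivir dose (300 or 600 mg) or placebo, infused over a median of 0.63 h. Urinalysis covered protein, albumin and sediment, among other analytes. Urine was collected at baseline and on days 3 and 14 and tested by blinded technicians. Incidence in the safety population (n = 298 treated) was compared with placebo by Fisher's exact test.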

Homo sapiens [3] = assay: Toxicity in human patient infected with Influenza virus assessed as decrease in total Protein at 600 mg, iv; format: organism-based; conditions: in vivo; outline: as §1
Homo sapiens [4] = assay: Toxicity in human patient infected with Influenza virus assessed as lymphocyte morphology abnormal at 600 mg, iv; format: organism-based; conditions: in vivo
Outline: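 Adults with seasonal influenza received one intravenous infusion of peramivir (300 or 600 mg) or matching placebo; the median infusion lasted 0.63 h. Blood for haematology, including the white-cell differential, was taken at baseline and on days 3 and 14. Tests were run by blinded technicians. Adverse-event incidence in the 298-subject safety population was compared with placebo by Fisher's exact test.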

Homo sapiens [5] = assay: Toxicity in human patient infected with Influenza virus assessed as nasopharyngitis at 600 mg, iv; format: organism-based; conditions: in vivo
Outline: (§2)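 In this randomized trial, subjects received a single intravenous infusion of peramivir (300 mg or 600 mg) or matching placebo; the median infusion lasted 0.63 h. Subjects were followed at visits on days 1, 2 (optional), 3, 5, 9 and 14. Adverse-event incidences across the 298 treated subjects were compared with placebo using Fisher's exact test.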

Homo sapiens [6] = assay: Toxicity in human patient infected with Influenza virus assessed as increase in blood phosphate at 600 mg, iv; format: organism-based; conditions: in vivo; outline: as §1
Influenza A virus [7] = assay: Antiviral activity against Influenza A virus H3N2 infected in human patient assessed as alleviation time of symptoms at 300 mg, iv (reference value: 81 hrs); format: functional
Influenza A virus [8] = assay: Antiviral activity against Influenza A virus H3N2 infected in human patient assessed as alleviation time of symptoms at 600 mg, iv (reference value: 81 hrs); format: functional
[9] = test system: unidentified influenza virus; assay: Antiviral activity against Influenza virus infected in human patient assessed as reduction in fever at 300 mg, iv after 24 hrs; format: functional, organism-based
Outline: (§3)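 A single IV dose of 300 or 600 mg or placebo was given to adults with seasonal influenza. The outcome was the proportion of subjects with postbaseline normal temperature (<37.0°C). Groups were compared by Mantel-Haenszel test stratified for smoking and baseline composite symptom score.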

[10] = test system: unidentified influenza virus; assay: Antiviral activity against Influenza virus infected in human patient assessed as reduction in fever at 600 mg, iv after 24 hrs; format: functional, organism-based; outline: as §3
Influenza A virus [11] = assay: Antiviral activity against influenza A virus H1N1 infected in MDCK cells assessed as inhibition of neuraminidase activity by fluorimetric assay; format: functional, organism-based
Outline: (§4)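 Viruses were isolated from baseline patient swabs on MDCK cells. Neuraminidase inhibition was measured by a standard fluorometric assay. IC50 came from plotting percent inhibition of neuraminidase activity against inhibitor concentration, reported as mean ± SD of three independent experiments.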

Influenza A virus [12] = assay: Antiviral activity against influenza A virus H3N2 infected in MDCK cells assessed as inhibition of neuraminidase activity by fluorimetric assay; format: functional, organism-based; outline: as §4
Influenza A virus [13] = assay: Antiviral activity against influenza A virus infected in MDCK cells assessed as inhibition of neuraminidase activity by fluorimetric assay; format: functional, organism-based; outline: as §4
Influenza B virus = assay: Antiviral activity against influenza B virus infected in MDCK cells assessed as inhibition of neuraminidase activity by fluorimetric assay; format: functional, organism-based; outline: as §4
Influenza A virus [14] = assay: Antiviral activity against Influenza A virus H1N1 infected in human patient assessed as alleviation time of symptoms at 300 mg, iv (reference value: 81.4 hrs); format: functional
Influenza A virus [15] = assay: Antiviral activity against Influenza A virus H1N1 infected in human patient assessed as alleviation time of symptoms at 600 mg, iv (reference value: 81.4 hrs); format: functional
[16] = test system: unidentified influenza virus; assay: Antiviral activity against Influenza virus infected in human patient assessed as resumption time of usual activities at 300 mg, iv; format: functional
Homo sapiens [17] = assay: Toxicity in human patient infected with Influenza virus assessed as occurrence of bronchitis at 300 mg, iv; format: organism-based; conditions: in vivo; outline: as §2
Homo sapiens [18] = assay: Toxicity in human patient infected with Influenza virus assessed as occurrence of otitis at 600 mg, iv; format: organism-based; conditions: in vivo; outline: as §2
[19] = test system: unidentified influenza virus; assay: Antiviral activity against Influenza virus infected in human patient assessed as decrease in virus-positive patients at 300 mg, iv on day 3; format: functional
Outline: (§5)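 Nasal and throat swabs were taken at baseline and on days 2, 3, 5 and 9, held in 2 ml transport medium, and titrated on MDCK cells in triplicate: 10-fold dilutions, 3 μg/ml trypsin, 1 h adsorption, washes, then 3 days at 37°C. CPE gave TCID50/ml by Spearman-Karber; positive meant ≥1.1 log10 TCID50/ml. Proportions were compared by Mantel-Haenszel test stratified for smoking and baseline score.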

[20] = test system: unidentified influenza virus; assay: Antiviral activity against Influenza virus infected in human patient assessed as decrease in virus-positive patients at 600 mg, iv on day 3; format: functional; outline: as §5
[21] = test system: unidentified influenza virus; assay: Antiviral activity against Influenza virus infected in human patient assessed as decrease in virus-positive patients at 300 mg, iv on day 9; format: functional; outline: as §5
[22] = test system: unidentified influenza virus; assay: Antiviral activity against Influenza virus infected in human patient assessed as decrease in virus-positive patients at 600 mg, iv on day 9; format: functional; outline: as §5
Homo sapiens [23] = assay: Toxicity in human patient infected with Influenza virus assessed as occurrence of diarrhea at 300 mg, iv; format: organism-based; conditions: in vivo; outline: as §2
Homo sapiens [24] = assay: Toxicity in human patient infected with Influenza virus assessed as occurrence of diarrhea at 600 mg, iv; format: organism-based; conditions: in vivo; outline: as §2
Homo sapiens [25] = assay: Toxicity in human patient infected with Influenza virus assessed as occurrence of nausea at 300 mg, iv; format: organism-based; conditions: in vivo; outline: as §2
Homo sapiens [26] = assay: Toxicity in human patient infected with Influenza virus assessed as occurrence of nausea at 600 mg, iv; format: organism-based; conditions: in vivo; outline: as §2
Homo sapiens [27] = assay: Toxicity in human patient infected with Influenza virus assessed as prolongation of electrocardiogram QT interval at 300 mg, iv; format: organism-based; conditions: in vivo
Homo sapiens [28] = assay: Toxicity in human patient infected with Influenza virus assessed as increase in blood glucose level at 600 mg, iv; format: organism-based; conditions: in vivo; outline: as §1
Homo sapiens [29] = assay: Toxicity in human patient infected with Influenza virus assessed as increase in blood creatinine level at 600 mg, iv; format: organism-based; conditions: in vivo; outline: as §1
Plasma [30] = assay: Plasma concentration in human at 300 mg, iv; format: ADME
Outline: (§6)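 Subjects received a single IV infusion of 300 or 600 mg (mean 5.0 or 10.0 mg/kg; median infusion 0.63 h). Plasma was sampled just before the infusion ended, and on days 2 and 3. Samples were deproteinized and run on C18 LC/MS-MS. Values are medians at end of infusion, 18–24 h and 36–48 h after infusion.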

Plasma [31] = assay: Plasma concentration in human at 600 mg, iv; format: ADME; outline: as §6
Plasma [32] = assay: Plasma concentration in human at 300 mg, iv after 18 to 24 hrs; format: ADME, organism-based; conditions: in vivo; outline: as §6
Plasma [33] = assay: Plasma concentration in human at 600 mg, iv after 18 to 24 hrs; format: ADME, organism-based; conditions: in vivo; outline: as §6
Plasma [34] = assay: Plasma concentration in human at 300 mg, iv after 36 to 48 hrs; format: ADME, organism-based; conditions: in vivo; outline: as §6

`CCC(CC)[C@H](NC(C)=O)[C@@H]1[C@H](O)[C@@H](C(=O)O)C[C@H]1NC(=N)N` [PERAMIVIR ANHYDROUS] was tested, and the Activity (Homo sapiens [1]) was “Toxic”, the Activity (Homo sapiens [2]) was “Toxic” and the Activity (Homo sapiens [3]) was “Toxic”. The Activity (Homo sapiens [4]) was “Toxic”, the Activity (Homo sapiens [5]) was “Toxic” and the Activity (Homo sapiens [6]) was “Toxic”. The Time (Influenza A virus [7]) was 76.1 h, the Time (Influenza A virus [8]) was 50.5 h and the Activity [9] was “Active”. For the same molecule, the Activity [10] was “Active”, the IC50 (Influenza A virus [11]) was 9.43 nM and the IC50 (Influenza A virus [12]) was 3.51 nM. For the same molecule, the IC50 (Influenza A virus [13]) was 1.72 nM, the IC50 (Influenza B virus) was 3 nM and the Time (Influenza A virus [14]) was 52.5 h. It also gave a Time (Influenza A virus [15]) of 62.6 h, a Time [16] of 125.6 h and an Activity (Homo sapiens [17]) of 3%. For the same molecule, the Activity (Homo sapiens [18]) was 1%, the “inhibition (INH)” value [19] was 36.8% and the “inhibition (INH)” value [20] was 25.8%. The “inhibition (INH)” value [21] was 0%, the “inhibition (INH)” value [22] was 1.1% and the Activity (Homo sapiens [23]) was 14.1%. For the same molecule, the Activity (Homo sapiens [24]) was 15.2%, the Activity (Homo sapiens [25]) was 3% and the Activity (Homo sapiens [26]) was 6.1%. For the same molecule, the Activity (Homo sapiens [27]) was 2%, the Activity (Homo sapiens [28]) was “Toxic” and the Activity (Homo sapiens [29]) was “Toxic”. For the same molecule, the Cp (Plasma [30]) was 18100 ng/mL, the Cp (Plasma [31]) was 36300 ng/mL and the Cp (Plasma [32]) was 14.8 ng/mL. For the same molecule, the Cp (Plasma [33]) was 32.8 ng/mL and the Cp (Plasma [34]) was 5.01 ng/mL.
